Shown are actives, neighbours in structure and some others; about 1.3% of the full set was active somewhere.
Biofilm kill mix – mixture kills Candida albicans biofilm cells; inhibition, % at 7.6 µM; 0.02% of 120,000 active; AID 1242; C. albicans biofilm persisters + clotrimazole, fluorescence viability; primary screen in compound mixtures of four per well;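 note: compounds exposed to preformed 24 h biofilms for 48 h; 0% = untreated biofilm control and 100% = clotrimazole plus chlorhexidine kill blank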
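Incubation: 24 h biofilm formation, then 48 h compound exposure, 37 °C | Material: C. albicans biofilms | Buffer or medium: RPMI/MOPS medium, pH 7.0 | Measured by: 2-h Alamar Blue fluorescence, 535/590 nm excitation/emission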
S1P4 antag – blocks the human S1P4 receptor; S1P4-expressing cells, antagonist mode, reporter read-out; inhibition, % at 4.98 µM; O95977; 0.26% of 220,000 active; in the data active = inhibition above about 29%;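 note: 0% = wells stimulated with agonist and 100% = vehicle wells without agonist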
Target sequence (O95977 whole entry, looked up): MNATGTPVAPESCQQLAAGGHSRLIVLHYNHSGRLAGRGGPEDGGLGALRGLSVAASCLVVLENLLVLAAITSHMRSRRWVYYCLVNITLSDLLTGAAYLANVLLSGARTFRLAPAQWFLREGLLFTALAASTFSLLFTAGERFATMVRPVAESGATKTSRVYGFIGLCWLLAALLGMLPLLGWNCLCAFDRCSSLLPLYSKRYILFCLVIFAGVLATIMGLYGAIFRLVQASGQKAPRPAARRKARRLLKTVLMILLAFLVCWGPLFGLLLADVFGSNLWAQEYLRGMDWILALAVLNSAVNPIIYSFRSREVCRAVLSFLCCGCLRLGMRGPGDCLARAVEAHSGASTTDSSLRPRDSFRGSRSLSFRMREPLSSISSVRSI
S1P4 ag – human S1P4 receptor agonism; S1P4-expressing cell line, agonist reporter assay; 0.35% of 220,000 active; activation, % at 4.98 µM; in the data active = activation above about 11%;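 note: 0% = DMSO vehicle and 100% = reference agonist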
TbHK1 inh – blocks Trypanosoma brucei hexokinase 1 activity. recombinant TbHK1, G6PDH-coupled NADH A340. inhibition, % at 10 µM. 0.11% of 220,000 active. AID 1430;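 active = inhibition of 50% or more in the single-dose primary screen; inactive = inhibition below 50%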
S1P3 antagonist – S1P3 (human) receptor antagonism; Q99500; inhibition, % at 4.98 µM; AID 485; CHO S1P3 NFAT-BLA reporter, FRET fluorescence, antagonist mode; 0.27% of 170,000 active;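 active = inhibition above the plate cutoff, the mean inhibition of test wells on that plate plus 3 SD, cut at about 28% in these data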;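 note: cells challenged with S1P at its EC80 of 0.8 µM; blue over green emission ratio from cleaved BLA substrate after 4 h stimulation; 0% = S1P-stimulated wells and 100% = unstimulated DMSO-only wells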
Dynein cargo inh – blocks dynein driven cargo transport along microtubules; z-score, hits read low; 3617.4 mouse cells, GR-EGFP nuclear translocation imaging; test concentration mostly 20 µM; stimulated with dexamethasone, 1 µM; active compounds read low; 0.47% of 220,000 active;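 active = plate z-score of nuclear minus cytoplasmic receptor signal below a set negative limit, without overly bright fluorescence or cell loss, cut at about -3.5 in these data, passing the limit was not always enough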;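 note: z-score of nuclear minus cytoplasmic ring GR-EGFP intensity difference per well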
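medium = tetracycline-free induction medium containing charcoal-stripped FBS | probe or stimulus = dexamethasone, 1.0 µM final | timing = 48 h induction, then 1 h compound, then 30 min agonist, 37 °C | detection = automated 10x imaging of fixed Hoechst-stained cells | read-out basis = nuclear versus cytoplasmic GR-EGFP signal, averaged per well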
S1P4 antag cf – human S1P4 antagonism, confirmation; S1P4-expressing cell line, antagonist mode, reporter read-out; inhibition, % at 4.98 µM; shares compounds with S1P4 antag; 71% of 520 active; in the data active = inhibition above about 30%
S1P1 antag – human S1P1 antagonism as S1P4 antagonist counter-screen; shares compounds with S1P4 antag; cell-based S1P1 antagonist counterscreen, inhibition; inhibition, % at 4.98 µM; 37% of 520 active; AID 1564; in the data active = inhibition above about 40%;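 note: receptor stimulated with S1P near its EC80; 0% = agonist stimulated wells and 100% = vehicle only wells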
* = called active by the depositor; / = not tested or not shown.

SMILES	Biofilm kill mix	S1P4 antag	S1P4 ag	TbHK1 inh	S1P3 antagonist	Dynein cargo inh	S1P4 antag cf	S1P1 antag
O=[N+]([O-])c1ccccc1C1Nc2cccc3cccc(c23)N1	/	59.4*	-2.2	-9.6	/	-3.44	-0.2	-40.6
CC(C)(C)OC(=O)N[C@@H](Cc1ccccc1)c1nnc(S(=O)(=O)Cc2cccc(F)c2)o1	/	78.4*	-4.5	5.6	-9.4	-0.989	93.7*	10.5
O=[N+]([O-])c1ccc(Cl)c(C2Nc3cccc4cccc(c34)N2)c1	/	58.6*	-0.2	-2.3	/	-0.925	1.1	19.4
CCOC(=O)c1sc(-c2ccc(C(F)(F)F)cc2)nc1O	22.1	38.1*	0.7	6.5	22.0	0.0119	33.6*	22.8
CC(C)CC1CCCCC1OC(=O)C[N+]1(C)CCCCC1 (stereo not given)	11.1	2.2	1.8	4.3	-17.2	0.81	/	/
Cc1ccc(C(=O)Nc2cc3ccccc3oc2=O)cc1	6.3	1.7	1.1	-9.4	2.4	-0.475	/	/
CCc1ccc(OCC(=O)NC(NC(=S)Nc2ccc(Cl)cc2)C(Cl)(Cl)Cl)cc1 (stereo not given)	10.8	41.5*	0.1	19.5	5.0	-0.0416	-0.3	-4.1
COc1ccc(C2C=C(c3ccc(C)cc3)Nc3ncnn32)cc1 (stereo not given)	/	29.2*	-4.9	-4.5	/	3.34	43.3*	43.6*
Nc1cccc(-n2nncc2-c2ccc(Cl)cc2)c1	/	32.2*	-0.5	4.8	/	-0.545	6.7	13.5
CCOC(=O)C(=Cc1ccc(Br)cc1)C(=O)OCC	15.3	90.4*	0.6	-2.5	-26.1	-2.4	115.2*	34.5
Cc1[nH]c2ccccc2c1/C=N/NC(=O)c1cccc([N+](=O)[O-])c1	1.8	-15.7	-3.7	-19.0	-16.6	1.56	/	/
Oc1ccccc1C1CC(c2cccs2)=NC(c2ccc(Cl)cc2)N1 (stereo not given)	24.2	46.4*	-0.3	-1.0	-6.3	2.16	21.1	12.2
COC(=O)COc1ccc(S(=O)(=O)N2CCN(c3ccccc3F)CC2)cc1C	/	34.6*	0.1	3.8	-37.4	0.292	14.0	-9.1
O=c1c2ccccc2nc(/C=C/c2ccc([N+](=O)[O-])cc2)n1CCCO	8.9	-11.9	-1.0	17.4	6.2	-0.309	/	/
CCc1ccccc1NC(=S)N(CCN1CCOCC1)Cc1ccccc1F	13.8	-7.5	-0.9	9.3	-12.3	-0.68	/	/
CC(C)(C)c1ccc(C(O)CCCN2CCC(C(O)(c3ccccc3)c3ccccc3)CC2)cc1 (stereo not given)	12.1	32.6*	-1.1	10.4	-10.1	-6.22	6.4	-5.6
COc1ccc(/C=N/Nc2nn3cnnc3c3ccccc23)cc1	16.9	30.4*	2.3	-57.4	2.2	1.23	-8.9	-7.3
CCC(=O)Oc1ccc2c(c1)O/C(=C\c1ccco1)C2=O	13.1	29.4*	0.1	0.4	-7.2	0.276	36.6*	31.5
CC(C)(C)c1cc2nc(N)nc(N)n2n1	6.1	15.4	-0.1	-7.2	-4.7	0.383	/	/
CSc1nnc2c(n1)OC=Nc1ccc(Br)cc1-2	14.9	0.2	1.4	-16.8	9.7	-0.488	/	/
CN(C)c1ccc(C(=O)NC2CCCc3ccccc32)cc1 (stereo not given)	6.4	48.4*	-0.8	-0.7	-5.7	-0.139	56.2*	-10.2
Cc1cccc2[nH]c3c(N4CC=C(c5ccc(F)cc5)CC4)ncnc3c12	14.3	-2.3	0.7	-26.5	-3.5	-2.11	/	/
Cc1nn(-c2ccccc2)c2c1C(c1ccc(O)c(O)c1)N1C(=N2)C(Nc2ccccc2)=Nc2ccccc21 (stereo not given)	/	51.2*	-0.4	-22.1	/	-3.06	69.5*	65.4*
CCOC(=O)C1CCCN(C(=O)Cn2cnc3c2c(=O)n(C)c(=O)n3C)C1 (stereo not given)	/	-3.9	-1.3	5.0	3.7	0.29	/	/
O=C1/C(=C/c2ccncc2)CCC/C1=C\c1ccncc1	-8.1	83.2*	-0.8	-5.9	-23.0	-6.96*	98.9*	5.2
SMILES	Biofilm kill mix	S1P4 antag	S1P4 ag	TbHK1 inh	S1P3 antagonist	Dynein cargo inh	S1P4 antag cf	S1P1 antag
CC(C)C(=O)N1CCN(c2ccc(NC(=O)c3ccc([N+](=O)[O-])o3)cc2)CC1	-4.8	69.8*	-4.7	-17.5	-2.5	-3.09	88.0*	66.2*
O=C(NC1CCCC1)C(c1ccncc1)N(Cc1ccco1)C(=O)c1ccc(-c2ccccc2)[nH]1 (stereo not given)	15.6	46.8*	-1.2	-8.2	-4.6	-1.24	22.3	1.5
Cc1ccnc(NC(=O)CSc2ccccn2)c1	0.3	-6.2	0.3	-6.5	-2.5	1.44	/	/
CN(C)C(=O)c1nnsc1Sc1ccc(Cl)cc1	14.4	-11.6	-0.1	-4.7	-11.9	0.194	/	/
COc1cccc2c1OC1(CCN(C(C)C)CC1)N1N=C(c3cccnc3)CC21 (stereo not given)	-35.1	-5.1	-1.2	-3.0	3.0	-1.48	/	/
O=C(NCc1ccc(OC(F)(F)F)cc1)C1CC(c2cccc(F)c2)=NO1 (stereo not given)	12.1	/	/	-14.3	/	0.625	/	/
CN(C(=O)C(Cl)Cl)c1ccc(OC(=O)c2ccco2)cc1	12.1	32.6*	-0.9	4.7	-24.5	1.36	34.4*	18.4
NS(=O)(=O)c1ccc(CNC(=O)c2cc(-c3ccccn3)nc3ccc(Cl)cc23)cc1	9.4	-3.0	0.7	-0.8	-2.1	-1.25	/	/
O=C(c1cc2nc(-c3ccc(Cl)cc3)cc(C(F)(F)F)n2n1)N1CCOCC1	27.6	-2.2	-0.6	-9.7	-7.3	-1.26	/	/
Nc1nc(CCl)nc(Nc2cccc3ccccc23)n1	14.3	33.0*	-0.5	-4.7	-5.1	-1	54.6*	0.9
O=C(Oc1ccc(Br)cc1C(=O)/C=C/c1ccccc1F)c1ccco1	/	41.4*	1.4	-3.1	/	-5.76*	94.4*	34.3
CC[C@@H](C)[C@H](NC(=O)OC(C)(C)C)c1nnc(S(=O)(=O)Cc2cc(C)ccc2C)o1	/	57.3*	-4.1	4.2	-6.9	-2.5	105.2*	35.4
CCS(=O)(=O)c1ccc(O)c(NC(=O)CC2(CC(=O)O)CCCC2)c1	17.4	-10.0	-0.2	-8.3	3.0	-0.0327	/	/
O=[N+]([O-])c1ccc(Sc2cccc[n+]2[O-])c2nonc12	17.9	90.7*	0.4	-20.2	22.1	10.1	114.0*	37.4
Oc1ccc(C2C=C(c3ccc(F)cc3)Nc3ncnn32)cc1 (stereo not given)	9.2	42.5*	-0.7	-8.7	23.8	0.426	14.2	30.0
Cc1ccc(S(=O)(=O)N(CC#N)CC#N)cc1	19.9	-28.2	2.0	-6.2	-5.6	-0.879	/	/
Cc1cccc(C)c1NC(=O)c1ccc(-c2ccc(Cl)cc2Cl)o1	/	95.7*	0.7	2.9	/	1.38	110.7*	-2.1
COC(=O)c1cc(=O)n(Cc2cccs2)c(=Nc2ccc(F)cc2)s1	11.6	21.8	-0.2	-6.5	-4.7	-1.61	/	/

Screens deposited in PubChem by several laboratories.
